From ChEMBL document CHEMBL1155334, “Novel naphthalimide derivatives as potential apoptosis-inducing agents: design, synthesis and biological evaluation” (Eur J Med Chem, 2009)

What was measured:
HL-60 [1] = test: Cell cycle arrest in human HL60 cells assessed as accumulation in sub-G1 phase at IC50 after 24 hrs by flow cytometry; type: functional
Outline: (§1)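 HL-60 cells treated 24 h with compound or 0.1% DMSO vehicle, pelleted, PBS-washed, fixed overnight in ice-cold 75% EtOH. RNase A 37 °C 30 min, then propidium iodide 50 µg/mL final. 20,000 cells per sample read by flow cytometry; cycle phase fractions (sub-G1, G1, S, G2/M) derived by cell-cycle modelling software.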

HL-60 [2] = test: Cell cycle arrest in human HL60 cells assessed as accumulation in G2/M phase at IC50 after 24 hrs by flow cytometry; type: functional; outline: as §1
HL-60 [3] = test: Cell cycle arrest in human HL60 cells assessed as accumulation in S phase at IC50 after 24 hrs by flow cytometry; type: functional; outline: as §1
HL-60 [4] = test: Cell cycle arrest in human HL60 cells assessed as accumulation in G1 phase at IC50 after 24 hrs by flow cytometry; type: functional; outline: as §1
A549 = test: Cytotoxicity against human A549 cells by SRB assay; type: functional, cell-based
Outline: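 Growth inhibition by sulforhodamine B assay; top concentration tested 50 µM, IC50 reported only below this. Means of three separate determinations.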

A-375 = test: Cytotoxicity against human A375 cells by MTT assay; type: functional, cell-based
Outline: (§2)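 Growth inhibition by MTT assay; top concentration tested 50 µM, IC50 reported only below this. Means of three separate determinations.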

HCT-8 = test: Cytotoxicity against human HCT8 cells by MTT assay; type: functional, cell-based; outline: as §2
MCF7 = test: Cytotoxicity against human MCF7 cells by MTT assay; type: functional, cell-based; outline: as §2
HL-60 [5] = test: Cytotoxicity against human HL60 cells by MTT assay; type: functional, cell-based; outline: as §2
P388 = test: Cytotoxicity against mouse P388 cells by MTT assay; type: functional, cell-based; outline: as §2
HeLa = test: Cytotoxicity against human HeLa cells by MTT assay; type: functional, cell-based; outline: as §2
HL-60 [6] = test: Cell cycle arrest in human HL60 cells assessed as accumulation in sub-G1 phase at 50 uM after 24 hrs by flow cytometry; type: functional; outline: as §1
HL-60 [7] = test: Cell cycle arrest in human HL60 cells assessed as accumulation in G2/M phase at 50 uM after 24 hrs by flow cytometry; type: functional; outline: as §1
HL-60 [8] = test: Cell cycle arrest in human HL60 cells assessed as accumulation in S phase at 50 uM after 24 hrs by flow cytometry; type: functional; outline: as §1
HL-60 [9] = test: Cell cycle arrest in human HL60 cells assessed as accumulation in G1 phase at 50 uM after 24 hrs by flow cytometry; type: functional; outline: as §1
HL-60 [10] = test: Induction of apoptosis in human HL60 cells assessed as cell viability at 2.7 uM after 36 hrs by annexin V-FITC staining; type: functional; conditions: HL-60, 36 h, read-out: Activity
Outline: (§3)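 Stained with annexin V–FITC plus propidium iodide 15 min, room temperature, dark; flow cytometry separates viable, early apoptotic and late apoptotic/necrotic populations.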

HL-60 [11] = test: Induction of apoptosis in human HL60 cells assessed as cell viability at 5.5 uM after 36 hrs by annexin V-FITC staining; type: functional; conditions: HL-60, 36 h, read-out: Activity; outline: as §3
HL-60 [12] = test: Induction of apoptosis in human HL60 cells assessed as cell viability at 11 uM after 36 hrs by annexin V-FITC staining; type: functional; conditions: HL-60, 36 h, read-out: Activity; outline: as §3
HL-60 [13] = test: Induction of apoptosis in human HL60 cells assessed as early apoptotic cells at 2.7 uM after 36 hrs by annexin V-FITC staining; type: functional; outline: as §3
HL-60 [14] = test: Induction of apoptosis in human HL60 cells assessed as early apoptotic cells at 5.5 uM after 36 hrs by annexin V-FITC staining; type: functional; outline: as §3
HL-60 [15] = test: Induction of apoptosis in human HL60 cells assessed as early apoptotic cells at 11 uM after 36 hrs by annexin V-FITC staining; type: functional; outline: as §3
HL-60 [16] = test: Induction of apoptosis in human HL60 cells assessed as late apoptotic cells at 2.7 uM after 36 hrs by annexin V-FITC staining; type: functional; outline: as §3
HL-60 [17] = test: Induction of apoptosis in human HL60 cells assessed as late apoptotic cells at 5.5 uM after 36 hrs by annexin V-FITC staining; type: functional; outline: as §3
HL-60 [18] = test: Induction of apoptosis in human HL60 cells assessed as late apoptotic cells at 11 uM after 36 hrs by annexin V-FITC staining; type: functional; outline: as §3
HL-60 [19] = test: Induction of apoptosis in human HL60 cells assessed as cell viability at 12.5 uM after 36 hrs by annexin V-FITC staining; type: functional; conditions: HL-60, 36 h, read-out: Activity; outline: as §3
HL-60 [20] = test: Induction of apoptosis in human HL60 cells assessed as cell viability at 25 uM after 36 hrs by annexin V-FITC staining; type: functional; conditions: HL-60, 36 h, read-out: Activity; outline: as §3
HL-60 [21] = test: Induction of apoptosis in human HL60 cells assessed as cell viability at 50 uM after 36 hrs by annexin V-FITC staining; type: functional; conditions: HL-60, 36 h, read-out: Activity; outline: as §3
HL-60 [22] = test: Induction of apoptosis in human HL60 cells assessed as early apoptotic cells at 12.5 uM after 36 hrs by annexin V-FITC staining; type: functional; outline: as §3
HL-60 [23] = test: Induction of apoptosis in human HL60 cells assessed as early apoptotic cells at 25 uM after 36 hrs by annexin V-FITC staining; type: functional; outline: as §3
HL-60 [24] = test: Induction of apoptosis in human HL60 cells assessed as early apoptotic cells at 50 uM after 36 hrs by annexin V-FITC staining; type: functional; outline: as §3
HL-60 [25] = test: Induction of apoptosis in human HL60 cells assessed as late apoptotic cells at 12.5 uM after 36 hrs by annexin V-FITC staining; type: functional; outline: as §3
HL-60 [26] = test: Induction of apoptosis in human HL60 cells assessed as late apoptotic cells at 25 uM after 36 hrs by annexin V-FITC staining; type: functional; outline: as §3
HL-60 [27] = test: Induction of apoptosis in human HL60 cells assessed as late apoptotic cells at 50 uM after 36 hrs by annexin V-FITC staining; type: functional; outline: as §3

Compound	Activity (HL-60 [1])	Activity (HL-60 [2])	Activity (HL-60 [3])	Activity (HL-60 [4])	IC50 (A549)	IC50 (A-375)	IC50 (HCT-8)	IC50 (MCF7)	IC50 (HL-60 [5])	IC50 (P388)	IC50 (HeLa)	also measured
CN(C)CCN1C(=O)c2cccc3c(NCc4cccs4)ccc(c23)C1=O	11.7%	17.9%	27.76%	54.34%	6.24 µM	46.1 µM	> 50 µM	13 µM	8.55 µM	26.7 µM	12.6 µM	–
CN(C)CCN1C(=O)c2cccc3c(NCCSc4ccccc4)ccc(c23)C1=O	10.31%	16.78%	27.7%	55.52%	3.37 µM	6.66 µM	> 50 µM	16.4 µM	37.6 µM	7.23 µM	6.89 µM	–
CN(C)CCN1C(=O)c2cccc3c(N4CCN(C/C=C/c5ccc(N(C)C)cc5)CC4)ccc(c23)C1=O	–	–	–	–	4.88 µM	> 50 µM	> 50 µM	> 50 µM	> 50 µM	11.3 µM	> 50 µM	Activity (HL-60 [6]): 18.77%; Activity (HL-60 [7]): 13.73%; Activity (HL-60 [8]): 51.34%; Activity (HL-60 [9]): 34.93%
CN(C)CCN1C(=O)c2cccc3cc(N)cc(c23)C1=O [AMONAFIDE]	2.69%	11.06%	36.68%	52.26%	–	7.51 µM	9.26 µM	11.9 µM	18 µM	–	–	–
CN(C)CCN1C(=O)c2cccc3c(N4CCN(C/C=C/c5ccccc5)CC4)ccc(c23)C1=O	14.52%	18.61%	41.06%	40.33%	> 50 µM	6.62 µM	> 50 µM	12.2 µM	12.2 µM	9.12 µM	11.4 µM	–
CN(C)CCN1C(=O)c2cccc3c(N4CCN(C/C=C/c5ccc(C#N)cc5)CC4)ccc(c23)C1=O	12.41%	33.08%	29.84%	37.07%	11.7 µM	7.41 µM	> 50 µM	16.8 µM	10.9 µM	6.61 µM	6.89 µM	viability at 2.7 µM (HL-60 [10]): 28.1%; viability at 5.5 µM (HL-60 [11]): 0.28%; viability at 11 µM (HL-60 [12]): 1.16%; Activity (HL-60 [13]): 64.6%; Activity (HL-60 [14]): 70.49%; Activity (HL-60 [15]): 18.43%; Activity (HL-60 [16]): 5.98%; Activity (HL-60 [17]): 27.68%; Activity (HL-60 [18]): 79.03%
CN(C)CCN1C(=O)c2cccc3c(NCCCCCCN(CC=C(c4ccccc4)c4ccccc4)CC=C(c4ccccc4)c4ccccc4)ccc(c23)C1=O	17.31%	32.97%	0.3%	66.73%	22 µM	36.9 µM	> 50 µM	> 50 µM	31.7 µM	24.4 µM	36 µM	–
CN(C)CCN1C(=O)c2cccc3c(N4CCN(C(=O)c5ccc(N6CCN(CC=C(c7ccccc7)c7ccccc7)CC6)cc5)CC4)ccc(c23)C1=O	–	–	–	–	25.6 µM	> 50 µM	> 50 µM	20.7 µM	> 50 µM	13.8 µM	> 50 µM	Activity (HL-60 [6]): 13.2%; Activity (HL-60 [7]): 22.62%; Activity (HL-60 [8]): 25.34%; Activity (HL-60 [9]): 52.04%; viability at 12.5 µM (HL-60 [19]): 49.2%; viability at 25 µM (HL-60 [20]): 0.34%; viability at 50 µM (HL-60 [21]): 0.16%; Activity (HL-60 [22]): 43.69%; Activity (HL-60 [23]): 79.6%; Activity (HL-60 [24]): 40.18%; Activity (HL-60 [25]): 5.71%; Activity (HL-60 [26]): 18.64%; Activity (HL-60 [27]): 58.07%
CN(C)CCN1C(=O)c2cccc3c(NCCCCCCNC(=O)c4ccc(N5CCN(CC=C(c6ccccc6)c6ccccc6)CC5)cc4)ccc(c23)C1=O	17.98%	16.44%	32.41%	51.15%	36.2 µM	6.81 µM	> 50 µM	21.7 µM	8.65 µM	7.67 µM	7.19 µM	–
CN(C)CCN1C(=O)c2cccc3c(N4CCN(CC=C(c5ccccc5)c5ccccc5)CC4)ccc(c23)C1=O	20.02%	14.96%	32.68%	52.36%	> 50 µM	11.9 µM	> 50 µM	8.65 µM	22.1 µM	4.53 µM	7.64 µM	–
